Results published in ChEMBL document CHEMBL1129275, “Synthesis and in vitro and in vivo characteristics of an iodinated analogue of the beta-adrenoceptor antagonist carazolol” (J Med Chem, 1996).

Columns and labels:
Oryctolagus cuniculus [1] = test: Cerebral biodistribution pattern of [123I]- ligand was evaluated in hypothalamus of anesthetized rabbit after Intravenous injection of 50 uCi after 6 hr; type: ADME, organism-based; settings: in vivo
Method in brief: (§1)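 Male New Zealand white rabbits (2.5–3.5 kg), anesthetized with xylazine 5 mg/kg plus ketamine 30 mg/kg im, given 50 µCi radioligand (specific activity >5000 Ci/mmol) iv via ear vein. Euthanized at set times by pentobarbital 200 mg/kg im, n = 3/time point. Organs removed and weighed, gamma-counted, decay/weight corrected; expressed as % ID x kg body weight/g tissue, mean ± SEM.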

Oryctolagus cuniculus [2] = test: […] biodistribution pattern of [123I]- ligand was evaluated in kidney of anesthetized rabbit after Intravenous injection of 50 uCi after 24 hr; type: ADME, organism-based; settings: in vivo; method in brief: as §1
Oryctolagus cuniculus [3] = test: Biodistribution pattern of [123I]- ligand was evaluated in intestine of anesthetized rabbit after Intravenous injection of 50 uCi after 2 hr; type: ADME, organism-based; settings: in vivo
Method in brief: (§2)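 Male New Zealand white rabbits, 2.5–3.5 kg, anesthetized with 5 mg/kg xylazine plus 30 mg/kg ketamine im. Each received 50 uCi radioligand (specific activity > 5000 Ci/mmol) iv via ear vein. Animals were killed with 200 mg/kg pentobarbital im at the set time. Blood was drawn by intracardiac puncture and organs weighed. Gamma counting was decay-corrected, expressed as %ID x kg body weight/g tissue, mean ± SEM, n = 3/time point.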

Oryctolagus cuniculus [4] = test: Biodistribution pattern of [123I]- ligand was evaluated in intestine of anesthetized rabbit after Intravenous injection of 50 uCi after 6 hr; type: ADME, organism-based; settings: in vivo; method in brief: as §2
Oryctolagus cuniculus [5] = test: Biodistribution pattern of [123I]- ligand was evaluated in kidney of anesthetized rabbit after Intravenous injection of 50 uCi after 5 min; type: ADME, organism-based; settings: in vivo; method in brief: as §2
Oryctolagus cuniculus [6] = test: Biodistribution pattern of [123I]- ligand was evaluated in left atrial muscle of anesthetized rabbit after Intravenous injection of 50 uCi after 24 hr; type: ADME, organism-based, Muscle tissue; settings: in vivo; method in brief: as §2
Oryctolagus cuniculus [7] = test: Biodistribution pattern of [123I]- ligand was evaluated in muscle of anesthetized rabbit after Intravenous injection of 50 uCi after 6 hr; type: ADME, organism-based, Muscle tissue; settings: in vivo; method in brief: as §1
Oryctolagus cuniculus [8] = test: Biodistribution pattern of [123I]- ligand was evaluated in right atrial muscle of anesthetized rabbit after Intravenous injection of 50 uCi after 1 hr; type: ADME, organism-based, Muscle tissue; settings: in vivo; method in brief: as §1
Oryctolagus cuniculus [9] = test: Biodistribution pattern of [123I]- ligand was evaluated in right atrial muscle of anesthetized rabbit after Intravenous injection of 50 uCi after 30 min; type: ADME, organism-based, Muscle tissue; settings: in vivo, 0.5 h; method in brief: as §1
Oryctolagus cuniculus [10] = test: Biodistribution pattern of [123I]- ligand was evaluated in right ventricular muscle of anesthetized rabbit after Intravenous injection of 50 uCi after 30 min; type: ADME, organism-based, Muscle tissue; settings: in vivo, 0.5 h; method in brief: as §1
Oryctolagus cuniculus [11] = test: Cerebral biodistribution pattern of [123I]- ligand was evaluated in pituitary gland of anesthetized rabbit after Intravenous injection of 50 uCi after 5 min; type: ADME, organism-based; settings: in vivo; method in brief: as §1
Oryctolagus cuniculus [12] = test: Biodistribution pattern of [123I]- ligand was evaluated in lung of anesthetized rabbit after Intravenous injection of 50 uCi after 6 hr; type: ADME, organism-based; settings: in vivo; method in brief: as §2
Oryctolagus cuniculus [13] = test: Biodistribution pattern of [123I]- ligand was evaluated in muscle of anesthetized rabbit after Intravenous injection of 50 uCi after 24 hr; type: ADME, organism-based, Muscle tissue; settings: in vivo; method in brief: as §2
Oryctolagus cuniculus [14] = test: Biodistribution pattern of [123I]- ligand was evaluated in muscle of anesthetized rabbit after Intravenous injection of 50 uCi after 4 hr; type: ADME, organism-based, Muscle tissue; settings: in vivo; method in brief: as §2
Oryctolagus cuniculus [15] = test: Cerebral biodistribution pattern of [123I]- ligand was evaluated in frontal cortex of anesthetized rabbit after Intravenous injection of 50 uCi after 4 hr; type: ADME, organism-based; settings: in vivo; method in brief: as §1
Oryctolagus cuniculus [16] = test: Biodistribution pattern of [123I]- ligand was evaluated in blood of anesthetized rabbit after Intravenous injection of 50 uCi after 5 min; type: ADME, organism-based; settings: in vivo; method in brief: as §2
Oryctolagus cuniculus [17] = test: Biodistribution pattern of [123I]- ligand was evaluated in fat of anesthetized rabbit after Intravenous injection of 50 uCi after 5 min; type: ADME, organism-based, Adipose tissue; settings: in vivo; method in brief: as §2
Oryctolagus cuniculus [18] = test: Biodistribution pattern of [123I]- ligand was evaluated in blood of anesthetized rabbit after Intravenous injection of 50 uCi after 6 hr; type: ADME, organism-based; settings: in vivo; method in brief: as §2
Oryctolagus cuniculus [19] = test: Biodistribution pattern of [123I]- ligand was evaluated in fat of anesthetized rabbit after Intravenous injection of 50 uCi after 24 hr; type: ADME, organism-based, Adipose tissue; settings: in vivo; method in brief: as §2
Oryctolagus cuniculus [20] = test: Biodistribution pattern of [123I]- ligand was evaluated in spleen of anesthetized rabbit after Intravenous injection of 50 uCi after 5 min; type: ADME, organism-based; settings: in vivo; method in brief: as §1
Oryctolagus cuniculus [21] = test: Biodistribution pattern of [123I]- ligand was evaluated in liver of anesthetized rabbit after Intravenous injection of 50 uCi after 2 hr; type: ADME, organism-based; settings: in vivo; method in brief: as §2
Oryctolagus cuniculus [22] = test: Biodistribution pattern of [123I]- ligand was evaluated in liver of anesthetized rabbit after Intravenous injection of 50 uCi after 4 hr; type: ADME, organism-based; settings: in vivo; method in brief: as §2
Oryctolagus cuniculus [23] = test: Biodistribution pattern of [123I]- ligand was evaluated in liver of anesthetized rabbit after Intravenous injection of 50 uCi after 5 min; type: ADME, organism-based; settings: in vivo; method in brief: as §2
Oryctolagus cuniculus [24] = test: Biodistribution pattern of [123I]- ligand was evaluated in lung of anesthetized rabbit after Intravenous injection of 50 uCi after 1 hr; type: ADME, organism-based; settings: in vivo; method in brief: as §2
Oryctolagus cuniculus [25] = test: Cerebral biodistribution pattern of [123I]- ligand was evaluated in cerebellum of anesthetized rabbit after Intravenous injection of 50 uCi after 2 hr; type: ADME, organism-based; settings: in vivo; method in brief: as §1
Oryctolagus cuniculus [26] = test: Cerebral biodistribution pattern of [123I]- ligand was evaluated in frontal cortex of anesthetized rabbit after Intravenous injection of 50 uCi after 6 hr; type: ADME, organism-based; settings: in vivo; method in brief: as §1

## CC(C)(/C=C/I)NC[C@H](O)COc1cccc2[nH]c3ccccc3c12
Oryctolagus cuniculus [1]
  ID x kg of body weight/g of tissue: 0.03%
Oryctolagus cuniculus [2]
  ID x kg of body weight/g of tissue: 0.02%
Oryctolagus cuniculus [3]
  ID x kg of body weight/g of tissue: 0.13%
Oryctolagus cuniculus [4]
  ID x kg of body weight/g of tissue: 0.05%
Oryctolagus cuniculus [5]
  ID x kg of body weight/g of tissue: 0.92%
Oryctolagus cuniculus [6]
  ID x kg of body weight/g of tissue: 0.03%
Oryctolagus cuniculus [7]
  ID x kg of body weight/g of tissue: 0.04%
Oryctolagus cuniculus [8]
  ID x kg of body weight/g of tissue: < 0.13%
Oryctolagus cuniculus [9]
  ID x kg of body weight/g of tissue: 0.15%
Oryctolagus cuniculus [10]
  ID x kg of body weight/g of tissue: < 0.21%
Oryctolagus cuniculus [11]
  ID x kg of body weight/g of tissue: 0.5%
Oryctolagus cuniculus [12]
  ID x kg of body weight/g of tissue: 0.71%
Oryctolagus cuniculus [13]
  ID x kg of body weight/g of tissue: 0.05%
Oryctolagus cuniculus [14]
  ID x kg of body weight/g of tissue: 0.04%
Oryctolagus cuniculus [15]
  ID x kg of body weight/g of tissue: 0.06%
Oryctolagus cuniculus [16]
  ID x kg of body weight/g of tissue: 0.03%
Oryctolagus cuniculus [17]
  ID x kg of body weight/g of tissue: 0.008%
Oryctolagus cuniculus [18]
  ID x kg of body weight/g of tissue: 0.01%
Oryctolagus cuniculus [19]
  ID x kg of body weight/g of tissue: 0.01%
Oryctolagus cuniculus [20]
  ID x kg of body weight/g of tissue: 0.39%
Oryctolagus cuniculus [21]
  ID x kg of body weight/g of tissue: 0.09%
Oryctolagus cuniculus [22]
  ID x kg of body weight/g of tissue: 0.04%
Oryctolagus cuniculus [23]
  ID x kg of body weight/g of tissue: 0.14%
Oryctolagus cuniculus [24]
  ID x kg of body weight/g of tissue: 1.43%
Oryctolagus cuniculus [25]
  ID x kg of body weight/g of tissue: 0.15%
Oryctolagus cuniculus [26]
  ID x kg of body weight/g of tissue: 0.05%
